ChEMBL document CHEMBL1811829, “Discovery of selective indole-based prostaglandin D₂ receptor antagonist” (Bioorg Med Chem, 2011)

How the values were obtained:
[1] = target: T1, Prostaglandin D2 receptor (Mus musculus, UniProt P70263); test: Displacement of [3H]-PGD2 from mouse DP receptor expressed in CHO cells after 20 mins by liquid scintillation counting; format: cell-based
T1 sequence (P70263 whole entry): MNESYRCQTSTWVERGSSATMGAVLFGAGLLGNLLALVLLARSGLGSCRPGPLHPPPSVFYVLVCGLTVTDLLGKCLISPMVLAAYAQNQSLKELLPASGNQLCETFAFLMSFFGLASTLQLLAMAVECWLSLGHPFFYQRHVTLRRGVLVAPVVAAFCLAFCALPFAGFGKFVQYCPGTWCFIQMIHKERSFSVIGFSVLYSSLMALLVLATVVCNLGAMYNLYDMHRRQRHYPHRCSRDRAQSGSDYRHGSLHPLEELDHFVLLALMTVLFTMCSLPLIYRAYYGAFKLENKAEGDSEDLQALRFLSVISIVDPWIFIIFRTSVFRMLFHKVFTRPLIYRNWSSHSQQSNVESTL
Method in brief: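 Membranes from CHO cells stably expressing mDP were incubated with 2.5 nM [³H]PGD₂ and compounds at various concentrations. Buffer was 25 mM HEPES–NaOH pH 7.4 with 1 mM EDTA, 5 mM MgCl₂ and 10 mM MnCl₂, for 20 min at room temperature. Samples were filtered on GF/B and washed with Tris–HCl pH 7.4, NaCl, 0.01% BSA. Filters were dried 60 min at 60 °C and read by scintillation counting. Nonspecific binding was set with excess unlabeled PGD₂.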

Prostacyclin receptor = Prostacyclin receptor (Homo sapiens, UniProt P43119); test: Displacement of [3H]-Iloprost from human IP receptor expressed in CHO cells after 30 mins by liquid scintillation counting; format: cell-based
Method in brief: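 Membranes from CHO cells expressing hIP were incubated with 5.0 nM [³H]Iloprost and compounds at various concentrations. Buffer was 50 mM Tris–HCl pH 7.5 with 1 mM EDTA and 10 mM MgCl₂, for 30 min at room temperature. Samples were filtered on GF/B, washed with 10 mM Tris–HCl/100 mM NaCl pH 7.5, dried 60 min at 60 °C and scintillation counted.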

[2] = target: Prostaglandin E2 receptor EP4 subtype (Mus musculus, UniProt P32240); test: Displacement of [3H]-PGE2 from mouse EP4 receptor expressed in CHO cells after 60 mins by liquid scintillation counting; format: cell-based
Method in brief: (§1)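 Membranes from CHO cells stably expressing mEP1, mEP2, mEP3a, mEP4 or mFP were used. The radioligand was 2.5 nM [³H]PGE₂ for EP receptors and 2.5 nM [³H]PGF2α for FP. Buffer was 10 mM KH₂PO₄–KOH pH 6.0 with 1 mM EDTA, 10 mM MgCl₂ and 100 mM NaCl. Incubation was at room temperature, 20 min for mEP1 and 60 min for the others. Samples were filtered on GF/B, washed with phosphate/NaCl pH 6.0, dried 60 min at 60 °C and scintillation counted.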

[3] = target: T2, Prostaglandin E2 receptor EP3 subtype (Mus musculus, UniProt P30557); test: Displacement of [3H]-PGE2 from mouse EP3 receptor expressed in CHO cells after 60 mins by liquid scintillation counting; format: cell-based; method in brief: as §1
T2 sequence (P30557 whole entry): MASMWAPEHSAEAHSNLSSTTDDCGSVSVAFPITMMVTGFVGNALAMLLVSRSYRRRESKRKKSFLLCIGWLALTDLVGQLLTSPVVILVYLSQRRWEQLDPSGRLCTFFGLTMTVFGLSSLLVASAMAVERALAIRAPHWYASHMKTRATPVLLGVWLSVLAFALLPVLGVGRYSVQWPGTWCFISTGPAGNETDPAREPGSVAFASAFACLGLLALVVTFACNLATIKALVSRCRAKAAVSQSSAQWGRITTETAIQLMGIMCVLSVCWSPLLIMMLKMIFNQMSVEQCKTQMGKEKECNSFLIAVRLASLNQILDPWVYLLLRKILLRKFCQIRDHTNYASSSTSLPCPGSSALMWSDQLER

[4] = target: Prostaglandin E2 receptor EP2 subtype (Mus musculus, UniProt Q62053); test: Displacement of [3H]-PGE2 from mouse EP2 receptor expressed in CHO cells after 60 mins by liquid scintillation counting; format: cell-based; method in brief: as §1
[5] = target: T3, Prostaglandin E2 receptor EP1 subtype (Mus musculus, UniProt P35375); test: Displacement of [3H]-PGE2 from mouse EP1 receptor expressed in CHO cells after 20 mins by liquid scintillation counting; format: cell-based; method in brief: as §1
T3 sequence (P35375 whole entry): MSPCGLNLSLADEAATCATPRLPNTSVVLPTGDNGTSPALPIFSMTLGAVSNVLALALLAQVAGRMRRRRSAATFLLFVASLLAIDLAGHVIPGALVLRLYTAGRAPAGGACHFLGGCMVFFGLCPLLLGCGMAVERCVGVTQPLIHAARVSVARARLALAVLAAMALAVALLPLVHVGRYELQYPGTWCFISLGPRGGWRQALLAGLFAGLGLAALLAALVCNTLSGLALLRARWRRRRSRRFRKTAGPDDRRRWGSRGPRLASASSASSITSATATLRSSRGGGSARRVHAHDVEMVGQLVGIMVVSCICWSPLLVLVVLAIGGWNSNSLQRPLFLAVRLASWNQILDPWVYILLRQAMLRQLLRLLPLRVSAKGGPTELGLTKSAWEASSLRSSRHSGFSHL

[6] = target: T1, Prostaglandin D2 receptor; test: Antagonist activity at mouse DP receptor expressed in CHO cells assessed as inhibition of PGD2-induced cAMP accumulation after 10 mins by enzyme immunoassay in the presence of 0.1% BSA; format: functional, cell-based
Method in brief: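 CHO cells stably expressing mDP were seeded at 1 × 10⁵ cells/well and grown 2 days. They were preincubated about 10 min at 37 °C in MEM with Diclofenac, then given assay medium (MEM, 0.1% BSA, 1 mM IBMX, Diclofenac). Test compound at various concentrations plus 10 nM PGD₂ was added for 10 min at 37 °C. The reaction was stopped with ice-cold 10% TCA and TCA was extracted. cAMP was measured by EIA. IC50 came from cAMP relative to the PGD₂-only maximum.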

[7] = target: Prostaglandin F2-alpha receptor (Mus musculus, UniProt P43117); test: Displacement of [3H]-PGF2-alpha from mouse FP receptor expressed in CHO cells after 60 mins by liquid scintillation counting; format: cell-based; method in brief: as §1
Thromboxane A2 receptor = target: T4, Thromboxane A2 receptor (Homo sapiens, UniProt P21731); test: Displacement of [3H]-SQ29548 from human TP receptor expressed in CHO cells after 30 mins by liquid scintillation counting; format: cell-based
T4 sequence (P21731 whole entry): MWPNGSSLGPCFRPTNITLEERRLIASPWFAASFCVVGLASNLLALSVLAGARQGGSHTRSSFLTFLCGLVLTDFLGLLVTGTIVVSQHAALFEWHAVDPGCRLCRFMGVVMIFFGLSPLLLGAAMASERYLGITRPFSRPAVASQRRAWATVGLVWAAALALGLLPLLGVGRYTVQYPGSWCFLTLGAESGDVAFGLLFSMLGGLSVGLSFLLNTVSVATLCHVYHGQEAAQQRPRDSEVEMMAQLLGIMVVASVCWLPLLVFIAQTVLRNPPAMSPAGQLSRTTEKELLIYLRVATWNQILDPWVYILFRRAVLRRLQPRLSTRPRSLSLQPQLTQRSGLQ
Method in brief: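 Membranes from CHO cells expressing hTP were incubated with 5.0 nM [³H]-SQ29548 and compounds at various concentrations. Buffer was 10 mM Tris–HCl pH 7.5 with 100 mM NaCl, for 30 min at room temperature. Samples were filtered on GF/B, washed with the same buffer, dried 60 min at 60 °C and scintillation counted. Nonspecific binding was set with excess unlabeled SQ29548.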

Prostaglandin E2 receptor EP2 subtype, sequence (Q62053 whole entry): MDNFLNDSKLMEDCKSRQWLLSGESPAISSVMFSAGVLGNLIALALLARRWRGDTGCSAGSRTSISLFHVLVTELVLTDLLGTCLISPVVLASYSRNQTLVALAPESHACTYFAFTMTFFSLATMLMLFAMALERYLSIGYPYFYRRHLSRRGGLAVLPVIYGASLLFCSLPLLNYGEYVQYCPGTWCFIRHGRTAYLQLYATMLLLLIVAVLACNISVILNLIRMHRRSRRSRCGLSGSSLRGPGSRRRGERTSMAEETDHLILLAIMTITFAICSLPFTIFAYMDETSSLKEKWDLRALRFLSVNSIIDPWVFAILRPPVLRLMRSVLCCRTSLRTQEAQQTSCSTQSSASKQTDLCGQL
Prostaglandin F2-alpha receptor, sequence (P43117 whole entry): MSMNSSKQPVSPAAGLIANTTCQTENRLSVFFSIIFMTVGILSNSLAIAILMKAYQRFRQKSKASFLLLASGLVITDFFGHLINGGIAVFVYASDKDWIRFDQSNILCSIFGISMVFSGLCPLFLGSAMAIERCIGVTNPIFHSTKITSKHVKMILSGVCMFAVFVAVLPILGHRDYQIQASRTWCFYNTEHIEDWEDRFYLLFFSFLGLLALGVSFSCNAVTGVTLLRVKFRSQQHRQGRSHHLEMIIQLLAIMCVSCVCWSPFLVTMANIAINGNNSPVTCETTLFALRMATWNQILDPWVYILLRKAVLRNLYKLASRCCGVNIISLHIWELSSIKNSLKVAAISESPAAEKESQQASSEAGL
Prostaglandin E2 receptor EP4 subtype, sequence (P32240 whole entry): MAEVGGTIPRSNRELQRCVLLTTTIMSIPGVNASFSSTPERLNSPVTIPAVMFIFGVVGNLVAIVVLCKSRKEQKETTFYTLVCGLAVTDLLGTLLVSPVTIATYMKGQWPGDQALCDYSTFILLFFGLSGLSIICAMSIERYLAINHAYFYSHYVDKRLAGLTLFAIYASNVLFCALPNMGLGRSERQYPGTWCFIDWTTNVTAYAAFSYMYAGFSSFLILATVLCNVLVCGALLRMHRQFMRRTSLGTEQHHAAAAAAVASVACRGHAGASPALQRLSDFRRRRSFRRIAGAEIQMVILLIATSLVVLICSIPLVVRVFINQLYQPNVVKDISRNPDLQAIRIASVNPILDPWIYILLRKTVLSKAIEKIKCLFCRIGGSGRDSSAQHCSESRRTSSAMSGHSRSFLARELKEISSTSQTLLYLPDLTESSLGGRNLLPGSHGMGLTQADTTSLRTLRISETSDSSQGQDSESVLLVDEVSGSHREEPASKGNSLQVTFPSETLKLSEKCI
Prostacyclin receptor, sequence (P43119 whole entry): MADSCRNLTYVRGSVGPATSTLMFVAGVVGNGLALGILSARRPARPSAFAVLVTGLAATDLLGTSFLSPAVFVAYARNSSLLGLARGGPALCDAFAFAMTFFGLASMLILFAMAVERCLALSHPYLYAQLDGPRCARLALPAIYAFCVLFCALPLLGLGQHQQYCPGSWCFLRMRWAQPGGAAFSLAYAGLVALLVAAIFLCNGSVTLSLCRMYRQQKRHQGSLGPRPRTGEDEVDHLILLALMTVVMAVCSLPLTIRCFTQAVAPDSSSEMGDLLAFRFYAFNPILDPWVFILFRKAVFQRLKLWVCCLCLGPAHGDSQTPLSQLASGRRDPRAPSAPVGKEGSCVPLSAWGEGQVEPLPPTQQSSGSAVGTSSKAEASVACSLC

Ki [1]	Ki (Prostacyclin receptor)	Ki [2]	Ki [3]	Ki [4]	Ki [5]	IC50 [6]	Ki [7]	Ki (Thromboxane A2 receptor)	SMILES
340 nM	430 nM	–	–	–	–	–	–	–	COc1cc(C(=O)n2c(C)c(CC(=O)O)c3ccccc32)ccc1OC[C@@H]1CN(C)c2ccccc2O1
> 10000 nM	–	> 10 µM	> 10000 nM	> 10000 nM	> 10 µM	–	–	–	COc1ccc2c(c1)c(CC(=O)O)c(C)n2C(=O)c1ccc(Cl)cc1 [INDOMETHACIN]
2.7 nM	130 nM	–	–	–	–	3.2 nM	–	–	Cc1cc(OC[C@@H]2CN(C)c3ccccc3O2)ccc1C(=O)n1c(C)c(CC(=O)O)c2cc(F)ccc21
–	230 nM	–	–	–	–	32 nM	–	–	Cc1c(OC[C@@H]2CN(C)c3ccccc3O2)ccc(C(=O)n2c(C)c(CC(=O)O)c3cc(F)ccc32)c1C
29 nM	49 nM	> 10 µM	> 10000 nM	330 nM	> 10 µM	3.1 nM	2200 nM	–	Cc1c(CC(=O)O)c2cc(Cl)ccc2n1C(=O)c1ccc(OC[C@@H]2CN(C)c3ccccc3O2)cc1
–	> 10000 nM	–	–	–	–	6.2 nM	–	–	Cc1cc(OCC2Cc3ccccc3N2C)ccc1C(=O)n1c(C)c(CC(=O)O)c2ccccc21 (stereo not given)
59 nM	160 nM	–	–	–	–	42 nM	–	–	Cc1cc(C(=O)n2c(C)c(CC(=O)O)c3cc(F)ccc32)ccc1OC[C@@H]1CN(C)c2ccccc2O1
–	3000 nM	–	–	–	–	43 nM	–	–	Cc1cc(OCC2Oc3ccccc3O2)ccc1C(=O)n1c(C)c(CC(=O)O)c2ccccc21
7.1 nM	280 nM	–	–	–	–	7 nM	–	–	Cc1cc(OC[C@@H]2Cc3ccccc3O2)ccc1C(=O)n1c(C)c(CC(=O)O)c2ccccc21
380 nM	91 nM	–	–	–	–	–	–	–	Cc1c(CC(=O)O)c2ccccc2n1C(=O)c1ccc(OC[C@@H]2CN(C)c3ccccc3O2)c(Cl)c1
43 nM	2100 nM	–	–	–	–	72 nM	–	–	Cc1cc(OC[C@@H]2COc3ccccc32)ccc1C(=O)n1c(C)c(CC(=O)O)c2ccccc21
7.7 nM	200 nM	> 10 µM	1700 nM	210 nM	> 10 µM	–	2100 nM	> 10 µM	Cc1c(CC(=O)O)c2ccccc2n1C(=O)c1ccc(OC[C@@H]2CN(C)c3ccccc3O2)cc1
14 nM	93 nM	–	–	–	–	2.8 nM	–	–	Cc1cc(C(=O)n2c(C)c(CC(=O)O)c3cc(F)ccc32)c(C)cc1OC[C@@H]1CN(C)c2ccccc2O1
140 nM	72 nM	–	–	–	–	–	–	–	Cc1cc(C(=O)n2c(C)c(CC(=O)O)c3ccccc32)ccc1OC[C@@H]1CN(C)c2ccccc2O1
5.4 nM	520 nM	–	–	–	–	1.8 nM	–	–	Cc1cc(OC[C@@H]2COc3ccc(F)cc32)ccc1C(=O)n1c(C)c(CC(=O)O)c2ccccc21
28 nM	1100 nM	3.6 µM	2800 nM	340 nM	5.2 µM	4.3 nM	1700 nM	> 10 µM	Cc1ccc2c(c1)c(CC(=O)O)c(C)n2C(=O)c1ccc(OC[C@@H]2CN(C)c3ccccc3O2)cc1
22 nM	5100 nM	–	–	–	–	3.1 nM	–	–	CCN1c2ccccc2CC1COc1ccc(C(=O)n2c(C)c(CC(=O)O)c3ccccc32)c(C)c1 (stereo not given)
22 nM	570 nM	–	–	–	–	3.8 nM	–	–	Cc1cc(OC[C@@H]2COc3ccccc3O2)ccc1C(=O)n1c(C)c(CC(=O)O)c2ccccc21
–	1500 nM	–	–	–	–	68 nM	–	–	COc1cc(C(=O)n2c(C)c(CC(=O)O)c3cc(F)ccc32)ccc1OC[C@@H]1CN(C)c2ccccc2O1
360 nM	94 nM	–	–	–	–	–	–	–	Cc1cc(C(=O)n2c(C)c(CC(=O)O)c3ccccc32)c(C)cc1OC[C@@H]1CN(C)c2ccccc2O1
3.8 nM	110 nM	–	–	–	–	2.5 nM	–	–	Cc1c(CC(=O)O)c2ccccc2n1C(=O)c1ccc(OC[C@@H]2CN(C)c3ccccc3O2)cc1F
3.8 nM	320 nM	–	–	–	–	0.7 nM	–	–	Cc1c(CC(=O)O)c2cc(F)ccc2n1C(=O)c1ccc(OC[C@@H]2CN(C)c3ccccc3O2)cc1F
9.9 nM	1000 nM	3 µM	2500 nM	310 nM	> 10 µM	–	–	–	COc1ccc2c(c1)c(CC(=O)O)c(C)n2C(=O)c1ccc(OC[C@@H]2CN(C)c3ccccc3O2)cc1
380 nM	98 nM	–	–	–	–	–	–	–	Cc1c(OC[C@@H]2CN(C)c3ccccc3O2)ccc(C(=O)n2c(C)c(CC(=O)O)c3ccccc32)c1C
240 nM	210 nM	–	–	–	–	–	–	–	Cc1c(CC(=O)O)c2ccccc2n1C(=O)c1ccc(OC[C@@H]2CN(C)c3ccccc3O2)c(F)c1
5.7 nM	320 nM	> 10 µM	1900 nM	250 nM	> 10 µM	1.8 nM	1700 nM	> 10 µM	Cc1c(CC(=O)O)c2cc(F)ccc2n1C(=O)c1ccc(OC[C@@H]2CN(C)c3ccccc3O2)cc1
